RGS7-Gao reg: human RGS7-Galphao interaction regulation. P09471. 0.35% of 220,000 active. binding response (% of control), % at 10 µM. Multiplexed bead flow cytometry, RGS7-Galphao binding; actives lie on both sides; in the data active means binding response below about 49% or above about 150%; inconclusive means no clear call, values can overlap the other calls; inactive means in between;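 further: fluorescent Galphao held in activated GDP-AlF4 state binding bead-coupled RGS7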
Target sequence (P09471 whole entry, looked up): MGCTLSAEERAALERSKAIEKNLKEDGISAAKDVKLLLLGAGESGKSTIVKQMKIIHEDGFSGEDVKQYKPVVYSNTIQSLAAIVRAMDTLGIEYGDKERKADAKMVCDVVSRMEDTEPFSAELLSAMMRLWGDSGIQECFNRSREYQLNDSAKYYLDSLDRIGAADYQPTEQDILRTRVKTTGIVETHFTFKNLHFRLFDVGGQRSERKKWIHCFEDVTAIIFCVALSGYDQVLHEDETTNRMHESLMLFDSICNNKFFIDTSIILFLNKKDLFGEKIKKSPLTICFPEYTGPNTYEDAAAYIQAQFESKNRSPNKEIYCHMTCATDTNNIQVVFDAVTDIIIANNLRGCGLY
RGS16-Gao: regulators of human RGS16-Galphao interaction; O15492+P09471; bead-based flow cytometry RGS16-Galphao binding, fluorescence; actives lie on both sides; binding response (% of control), % at 10 µM; 0.38% of 220,000 active;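 further: Galphao activated by GDP with aluminum fluoride before binding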
Target sequence (O15492 whole entry, looked up): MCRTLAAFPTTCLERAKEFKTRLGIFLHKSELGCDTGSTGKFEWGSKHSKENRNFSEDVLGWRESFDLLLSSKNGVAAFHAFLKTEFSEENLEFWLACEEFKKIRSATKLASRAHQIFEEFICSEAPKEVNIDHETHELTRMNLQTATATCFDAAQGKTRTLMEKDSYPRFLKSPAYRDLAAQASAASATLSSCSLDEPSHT
Target sequence (P09471 whole entry, looked up): as the sequence (P09471 whole entry, looked up) above
RGS8-Gao reg: modulates binding of RGS8 to human Galphao; multiplexed bead flow cytometry; actives lie on both sides; response (percent of control binding), % at 10 µM; 0.34% of 220,000 active; AID 1423; in the data active means response below about 60% or above about 140%; inactive means in between;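 further: Galphao activated as the GDP aluminium fluoride complex binding bead-coupled RGS8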
RGS4-Gao reg: human RGS4-Galphao interaction regulation. binding response (% of control), % at 10 µM. P09471. Multiplexed bead flow cytometry, RGS4-Galphao binding; actives lie on both sides. 0.33% of 220,000 active; in the data active means binding response below about 49% or above about 150%; inactive means in between;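 further: fluorescent Galphao activated with aluminum fluoride binding bead-coupled RGS4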
Calb biofilm kill: mixture kills Candida albicans biofilm cells; C. albicans biofilm persisters + clotrimazole, fluorescence viability; primary screen in compound mixtures of four per well; inhibition, % at 7.6 µM; 0.02% of 120,000 active;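 active means inhibition above 30.3% in the primary screen of four-compound pools, then above 30% when the compound was retested; inconclusive means passed the primary limit but could not be retested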;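 further: compounds exposed to preformed 24 h biofilms for 48 h; 0% = untreated biofilm control and 100% = clotrimazole plus chlorhexidine kill blank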
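Incubation: 24 h biofilm formation, then 48 h compound exposure, 37 °C | Material: C. albicans biofilms | Buffer or medium: RPMI/MOPS medium, pH 7.0 | Measured by: 2-h Alamar Blue fluorescence, 535/590 nm excitation/emission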
RGS4-Gao HTS: modulates binding between human RGS4 and Galphao. shares compounds with RGS16-Gao. multiplexed bead flow cytometry, RGS–Galpha-o binding. RGS4–Galpha-o binding response, % at 10 µM. 99% of 1,600 active. AID 1504;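 further: fluorescently labeled Galpha-o bound to GDP with aluminium fluoride binding biotinylated RGS beads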
Biotin-avidin: interferes with biotinylated probe binding to avidin beads. shares compounds with RGS16-Gao. streptavidin beads, fluorescein-biotin binding, flow cytometry. inhibition, % at 10 µM. 1,700 tested, under 10 active;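 active means inhibition above 50%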;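 further: median green fluorescence of gated singlet beads compared with DMSO control wells; 0% = DMSO wells and 100% = complete loss of bead fluorescence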
RGS8-Gao confirm: RGS8-Galphao interaction regulation, single point confirmation; bead-based flow cytometry RGS8-Galphao binding, fluorescence; actives lie on both sides; binding response (% of control), % at 10 µM; 3% of 1,700 active; shares compounds with RGS16-Gao; in the data active means binding response below about 72% or above about 130%; inactive means in between;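 further: Galphao activated as GDP AlF4 complex before binding bead RGS8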
RGS7-Gao confirm: confirmation of regulators of human RGS7-Galphao interaction; response (percent of control binding), % at 10 µM; shares compounds with RGS16-Gao; bead-based flow cytometry RGS7-Galphao binding; actives lie on both sides; 7.8% of 1,700 active; in the data active means response below about 75% or above about 130%; inactive means in between;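 further: fluorescent Galphao activated with GDP and aluminum fluoride binding bead-coupled RGS7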
RGS16-Gao conf: confirmation of regulators of human RGS16-Galphao interaction; shares compounds with RGS16-Gao; bead-based flow cytometry, RGS16-Galphao binding; actives lie on both sides; response (% of control binding), % at 10 µM; 4% of 1,700 active; in the data active means response below about 74% or above about 130%; inactive means in between;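 further: Galphao activated as the GDP aluminium fluoride complex binding bead-coupled RGS16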
RGS4-Gao single: confirmation of regulators of human RGS4-Galphao interaction | shares compounds with RGS16-Gao | RGS4-Galphao binding, multiplexed bead flow cytometry; actives lie on both sides | binding response (% of control), % at 10 µM | 4% of 1,700 active | AID 1840; in the data active means binding response below about 74% or above about 130%; inactive means in between
RGS19-Gao conf: confirmation of regulators of human RGS19-Galphao interaction; response (percent of control binding), % at 10 µM; 5% of 1,700 active; shares compounds with RGS16-Gao; AID 1841; bead-based flow cytometry RGS19-Galphao binding; actives lie on both sides; in the data active means response below about 50% or above about 160%; inactive means in between;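 further: 100% = no compound control and 0% = blank background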
Starred values were filed as active, the others as inactive; i = inactive; u = inconclusive; x = not tested or not shown; [ ] = another dose, or the depositor's remark. The list is not random: actives were taken first. Their share in the collection is about 0.74%. Unless noted, how the calls were made is not given here.

SMILES	RGS7-Gao reg	RGS16-Gao	RGS8-Gao reg	RGS4-Gao reg	Calb biofilm kill	Biotin-avidin	RGS8-Gao confirm	RGS7-Gao confirm	RGS16-Gao conf	RGS4-Gao single	RGS19-Gao conf	others
Cc1ccc(-n2c(C)cc(C(=O)COc3c(CO)cc(F)cc3CO)c2C)cc1C	115	332	153*[activator]	116	14	2	105	104	104	103	108	RGS4-Gao HTS=116*
Cc1sc2cc3c(c(C(=O)c4ccccc4)[n+]2c1C)-c1cccc2cccc-3c12	110	100	99	108	16	x	x	x	x	x	x
Cc1cc(NS(=O)(=O)c2ccc(NC(NC(=O)C(C(F)(F)F)C(F)(F)F)(C(F)(F)F)C(F)(F)F)cc2)no1	155*[activator]	40	80	101	10	-2	95	98	99	98	97	RGS4-Gao HTS=101*
Cc1ccc2[nH]c(-c3ccccc3)cc(=O)c2c1	103	94	96	98	x	x	x	x	x	x	x
CC(O)CNC(=O)Cc1cc(=O)[nH]c(=O)[nH]1 (stereo unspecified)	u	99	102	104	22	x	x	x	x	x	x
Cc1ccc(-n2c(Cn3c(C)nc4ccccc43)n[nH]c2=S)cc1	84	-1.4*	65	86	5	0	96	101	90	99	101	RGS4-Gao HTS=86*
COC(=O)CCC(=O)NNC(=O)CCCOc1ccc(Cl)cc1Cl	102	102	105	100	x	x	x	x	x	x	x
Cc1c(N2CCCC2)cc2c(c1NC(=O)c1ccccc1Cl)C(C)(C)CC2(C)C	u	155	130	156*[activator]	17	-1	98	80	95	95	74
Cc1ccc(O)c(C(=O)c2coc(=N)c(C(=O)NC(C)C)c2)c1	100	103	102	102	x	x	x	x	x	x	x
O=C(O[C@@H]1OC2COC(=O)c3cc(O)c(O)c(O)c3-c3c(cc(O)c(O)c3O)C(=O)O[C@@H]([C@H]1O)[C@@H]2O)c1cc(O)c(O)c(O)c1	22*	23*	44*	34*	6	-2	35*	4.1*	35*	19*	42*
O=C(CCl)NC(=O)NC12CC3CC(CC(C3)C1)C2	189*[activator]	111	104	130	8	0	101	63*	84	79	54	RGS4-Gao HTS=130*
CCN(CC)C(=O)CSc1nc(O)cc(=O)n1C	103	99	103	102	x	x	x	x	x	x	x
O=C(COc1ccc(/C=N/NC(=O)c2cc3ccccc3o2)cc1Cl)Nc1ccccc1	218*[activator]	i	225*[activator]	373*[activator]	x	0	100	96	100	91	166*[activator]
O=C(OCC(=O)N1CCc2ccccc21)c1nc(Cl)ccc1Cl	u	102	100	99	17	x	x	x	x	x	x
Cc1c(NC(=O)c2cccs2)c(=O)n(-c2ccccc2)n1C	101	107	103	103	-6	x	x	x	x	x	x
COc1ccc(-c2noc(Cc3ccc(Cl)cc3)n2)cc1OC	167*[activator]	93	98	109	x	-1	103	99	101	101	102	RGS4-Gao HTS=109*
O=C(CCN1C(=O)CSC1=O)Nc1ccccc1	100	104	98	99	x	x	x	x	x	x	x
CCCNC(=O)CN1C(=O)NC2(CCCc3cc(OC)ccc32)C1=O (stereo unspecified)	110	253	148*[activator]	108	x	x	x	x	x	x	x	RGS4-Gao HTS=108*
CC(=O)c1sc(Nc2nc3cc4c(cc3s2)OCO4)nc1C	95	95	95	98	19	x	x	x	x	x	x
COc1ccc2nc(N/C(N)=N/C(=S)Nc3cccc(C)c3)nc(C)c2c1	x	x	x	x	8	x	x	x	x	x	x
C=CCNCCCOc1ccc(C)cc1Br	95	24*	90	90	9	-1	105	102	109	102	142	RGS4-Gao HTS=90*
COc1ccc(CCCc2nnc(SCC(=O)Nc3nc(C)cs3)n2C)cc1	98	100	101	101	x	x	x	x	x	x	x
Cc1ccc(-c2nn[nH]n2)cc1	x	x	x	x	x	3	92	91	93	95	71
COc1ccc(/C=C/c2ccccc2)cc1[C@H]1[C@H]2C=CC[C@@H](C)[C@@H]2C(=O)N1Cc1ccccc1	u	100	99	99	-1	x	x	x	x	x	x
O=C(CSc1nnc(CCCO)n1-c1ccccc1)Nc1nccs1	105	99	99	98	x	x	x	x	x	x	x
SMILES	RGS7-Gao reg	RGS16-Gao	RGS8-Gao reg	RGS4-Gao reg	Calb biofilm kill	Biotin-avidin	RGS8-Gao confirm	RGS7-Gao confirm	RGS16-Gao conf	RGS4-Gao single	RGS19-Gao conf	others
Cc1nnc(SCC(=O)Nc2cc(C(C)(C)C)nn2-c2ccccc2)s1	104	112	103	101	6	x	x	x	x	x	x
Cc1ccc(NC(=O)CN(C)S(=O)(=O)c2cccc3cccnc23)cc1	64	130	74	100	x	x	x	x	x	x	x
COC(OC)c1ccnc(-c2ccc(OC(=O)c3cccs3)cc2)n1	u	13*	15*	23*	10	1	103	102	103	104	98
C=CCn1c(Cc2ccccc2)n[nH]c1=S	93	9.3*	66	96	-3	-1	103	107	101	106	112	RGS4-Gao HTS=96*
CC(=O)c1ccc(NC(=O)N2C3CCC2CC(O)(c2cccnc2)C3)cc1 (stereo unspecified)	90	94	96	94	13	x	x	x	x	x	x
COc1ccc(NC(=O)c2ccc(COCC(F)(F)C(F)F)cc2)cc1	93	25*	68	78	14	0	104	103	104	102	118	RGS4-Gao HTS=78*
Cc1nn(Cc2ccc(F)cc2)c2sc(C(=O)Nc3ccccc3N3CCOCC3)cc12	91	15*	83	89	15	0	98	92	99	98	97	RGS4-Gao HTS=89*
COc1ccc(N=C(C)C2=C(O)c3ccccc3C2=O)cc1	104	94	100	102	18	x	x	x	x	x	x
NC(=O)c1ccc(F)cc1	18*	12*	15*	24*	x	-1	105	111	107	110	100
O=C1CC(c2ccc(F)cc2)Sc2nc(C34CC5CC(CC(C5)C3)C4)nn21 (stereo unspecified)	98	96	103	96	19	x	x	x	x	x	x
O=C(CC(NC(=O)C(F)(F)F)c1ccccc1)Nc1nnc(CCc2ccccc2)s1 (stereo unspecified)	108	98	98	99	16	x	x	x	x	x	x

Compound activity: PubChem, several laboratories
